Results taken from the array DNA melting data of Ke et al. (doi:10.1101/2024.01.08.574731).

Key:
[1] = folding enthalpy; higher = less favourable; fluorescence melt of hairpins on a sequencing array, two-state fit; settings: sodium 0.088 M
Summary of the method: (§1)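 In 50 mM Na-HEPES pH 8.0 containing 25 mM NaCl, hairpins from the library on a sequenced MiSeq flow cell were imaged for Cy3 fluorescence at 2.5 °C steps up to 60 °C, with Cy3 and quencher oligos annealed. After normalisation to pre-quench Cy3 and to control constructs, two-state fits with bootstrapping gave melting temperature and folding enthalpy. Four replicates were combined by inverse-variance weighting, and fitted temperatures were shifted up by 9.35 °C to match UV melts.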

[2] = melting temperature; fluorescence melt of hairpins on a sequencing array, two-state fit, raised by 9.35 °C to match UV melts; settings: sodium 0.088 M
Summary of the method: as §1

Sequence	folding enthalpy [1]	Tm [2]
GGCGCTGGAAACAGTGCC (((.(((....))).)))	-49.2 kcal/mol	62.6 °C
GTTGTTTCGAAAGAAAAC (((..(((....))))))	-32.9 kcal/mol	41.8 °C
CGCCGCGGAAACGCAGCG (((.(((....))).)))	-37.5 kcal/mol	59 °C
GAGTGGCGAAAGCCTCTC (((.(((....))).)))	-24.2 kcal/mol	53.6 °C
GGTTGGCGAAAGCCCACC (((.(((....))).)))	-25.8 kcal/mol	51.4 °C
GCCGTGCGAAAGCTTGGC (((..((....))..)))	-28.5 kcal/mol	59.6 °C
GATCCCTAGAGGGATC ((((((....))))))	-40.2 kcal/mol	59 °C
GCGGCCTCCCGC ((((....))))	-22.3 kcal/mol	56.3 °C
GAATTGGGAAACTAATTC (((((.(....).)))))	-22.7 kcal/mol	35.5 °C
GAGAGTGGAAACATTCTC ((((.((....)).))))	-32.6 kcal/mol	38.5 °C
GACATTGGAAACAATGTC (((((((....)))))))	-44.1 kcal/mol	56.6 °C
GTCACGCGAAAGCGAGAC (((.(((....))).)))	-17.5 kcal/mol	60.1 °C
GCGACCGGAAACAGTCGC (((((.(....).)))))	-39.2 kcal/mol	55.1 °C
GATCCCGATGGGGATC ((((((....))))))	-34.8 kcal/mol	63.3 °C
GCCTCCGAAAGGATGGC ((((((....))).)))	-36.6 kcal/mol	57 °C
GGCCGCGAAAGCGAAGCC ((((((....)))..)))	-27.7 kcal/mol	58.9 °C
GAGGCTGGAAACAACCTC ((((.((....)).))))	-29.2 kcal/mol	41.8 °C
GGATTGGGAAACCAATCC (((((((....)))))))	-48.6 kcal/mol	60.2 °C
GCATGGCGAAAGCGAAGC ((.(.((....)).).))	-11.7 kcal/mol	35.4 °C
GAAACCGAAAGGTTCTTC ((((((....)))..)))	-22.5 kcal/mol	54.4 °C
GGGTCTGAAAAGACCC ((((((....))))))	-26 kcal/mol	68.4 °C
CGTAACGGAAACGTCACG (((.(((....))).)))	-31.7 kcal/mol	41.9 °C
GTTTGGCGAAAGCCTAAC (((.(((....))).)))	-21.8 kcal/mol	51 °C

Sequence	folding enthalpy [1]	Tm [2]
GTAGGACGAAAGTCGTAC (((.(((....))).)))	-35.6 kcal/mol	53.2 °C
GATCGTCGGACGATC ((((((...))))))	-38.9 kcal/mol	53.8 °C
GACCTGGGAAACCAGGCC (.(((((....))))).)	-12.7 kcal/mol	46.4 °C
GTCTGACGAAAGTCGAC (((.(((....))))))	-16.9 kcal/mol	49 °C
GCTCAGACGAAAGTCAGC (((..(((....))))))	-15.5 kcal/mol	41 °C
GTGGGGGGAAACCCCTGC (..((((....))))..)	-11.5 kcal/mol	42.3 °C
GCAGCTGGAAACGGTTGC (((.(.(....).).)))	-29.1 kcal/mol	41.1 °C
GAGGCACCGAAAGGTCTC (((..(((....))))))	-11.5 kcal/mol	31.3 °C
GATCCTAGGAAGGATC ((((((....))))))	-32.8 kcal/mol	50.1 °C
GCATTGGGAAACTAGTGC (((.(.(....).).)))	-19.5 kcal/mol	29.8 °C
GCTTATCCGAAAGGAAGC (((..(((....))))))	-15.5 kcal/mol	34.3 °C
GCGTCCGAAAGGATCCGC ((((((....)))..)))	-21.2 kcal/mol	44.7 °C
GATCGCTAGGCGATC ((((((...))))))	-36.8 kcal/mol	68.4 °C
GATAAGACGAAAGTCATC (((..(((....))))))	-15.2 kcal/mol	26.7 °C
GCGGTTGGAAACGATCGC (((.(.(....).).)))	-28.5 kcal/mol	45.3 °C
GGATTGCCGAAAGGCTCC (((..(((....))))))	-8.38 kcal/mol	37.6 °C
GCAGACGAAAGTCGTTGC ((((((....)))..)))	-14.1 kcal/mol	50.5 °C
GACGTCGGAAACGGTGTC (((..((....))..)))	-25.7 kcal/mol	43 °C
GATCAATGGTTGATC ((((((...))))))	-26.7 kcal/mol	41 °C
GCTGTGGGAAACTACAGC (((((.(....).)))))	-41.4 kcal/mol	53.1 °C
GATCCATACCTGGATC ((((((....))))))	-36.8 kcal/mol	52.1 °C
GAATGGGGAAACCCATTC (((((((....)))))))	-33.7 kcal/mol	57.6 °C
GATGGCGGAAACGCCGTC ((.((((....)))).))	-21.4 kcal/mol	58.3 °C
